≈ marks a conversion by molar mass, not a printed value. Calls of active or inactive are those of the source. The rule behind the calls is not given here.
Legend:
[1] = tested on: Aspergillus niger; experiment: Antifungal activity against Aspergillus niger after 48 hrs by two fold serial dilution method; format: functional
Method in brief: (§1)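 Two-fold serial broth dilution in a suitable broth, run only on compounds giving inhibition zones of at least 16 mm. Final concentrations were […]. Each 5 mL received 0.1 mL inoculum and was incubated 48 h at 28 °C. MIC was the lowest concentration without growth.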

[2] = tested on: Escherichia coli; experiment: Antibacterial activity against Escherichia coli ATCC 25922 after 24 hrs by two fold serial dilution method; format: functional
[3] = tested on: Aspergillus niger; experiment: Antifungal activity against Aspergillus niger at 50 mg/mL after 48 hrs by agar well diffusion method; format: functional
[4] = tested on: Klebsiella pneumoniae; experiment: microbe, parasite or virus in culture; details: ATCC 13883, 24 h, read-out: DIZ
[5] = tested on: Pseudomonas aeruginosa; experiment: microbe, parasite or virus in culture; details: ATCC 27953, 24 h, read-out: DIZ
[6] = tested on: Saccharomyces cerevisiae; experiment: Antifungal activity against Saccharomyces cerevisiae after 48 hrs by two fold serial dilution method; format: functional; method in brief: as §1
[7] = tested on: Candida albicans; experiment: Antifungal activity against Candida albicans NRRL Y-477 after 48 hrs by two fold serial dilution method; format: functional; method in brief: as §1
[8] = tested on: Candida albicans; experiment: Antifungal activity against Candida albicans NRRL Y-477 at 50 mg/mL after 48 hrs by agar well diffusion method; format: functional
[9] = tested on: Priestia megaterium; experiment: Antibacterial activity against Bacillus megaterium ATCC 9885 at 50 mg/mL after 24 hrs by agar well diffusion method; format: functional
[10] = tested on: Micrococcus luteus; experiment: Antibacterial activity against Sarcina lutea at 50 mg/mL after 24 hrs by agar well diffusion method; format: functional
[11] = tested on: Bacillus subtilis; experiment: microbe, parasite or virus in culture; details: ATCC 6633, 24 h, read-out: DIZ
[12] = tested on: Staphylococcus aureus; experiment: microbe, parasite or virus in culture; details: ATCC 29213, 24 h, read-out: DIZ
[13] = tested on: Bacillus subtilis; experiment: Antibacterial activity against Bacillus subtilis ATCC 6633 after 24 hrs by two fold serial dilution method; format: functional
[14] = tested on: Klebsiella pneumoniae; experiment: Antibacterial activity against Klebsiella pneumoniae ATCC 13883 after 24 hrs by two fold serial dilution method; format: functional
[15] = tested on: Priestia megaterium; experiment: Antibacterial activity against Bacillus megaterium ATCC 9885 after 24 hrs by two fold serial dilution method; format: functional
[16] = tested on: Saccharomyces cerevisiae; experiment: Antifungal activity against Saccharomyces cerevisiae at 50 mg/mL after 48 hrs by agar well diffusion method; format: functional
[17] = tested on: Micrococcus luteus; experiment: Antibacterial activity against Sarcina lutea after 24 hrs by two fold serial dilution method; format: functional
[18] = tested on: Pseudomonas aeruginosa; experiment: Antibacterial activity against Pseudomonas aeruginosa ATCC 27953 after 24 hrs by two fold serial dilution method; format: functional
[19] = tested on: Escherichia coli; experiment: Antibacterial activity against Escherichia coli ATCC 25922 at 50 mg/mL after 24 hrs by agar well diffusion method; format: functional, organism-based
Method in brief: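 Agar well diffusion: bacterial suspension at 1 × 10⁸ CFU/mL spread on nutrient agar; 10 mm wells cut in solidified agar and filled with compound in DMSO; plates incubated 24 h at 37 °C; inhibition zone diameter read; DMSO as negative control.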

[20] = tested on: Klebsiella pneumoniae; details: ATCC 13883, 50 mg/mL
[21] = tested on: Bacillus subtilis; details: ATCC 6633, 50 mg/mL
[22] = tested on: Staphylococcus aureus; experiment: Antibacterial activity against Staphylococcus aureus ATCC 29213 after 24 hrs by two fold serial dilution method; format: functional
[23] = tested on: Pseudomonas aeruginosa; details: ATCC 27953, 50 mg/mL
[24] = tested on: Staphylococcus aureus; details: ATCC 29213, 50 mg/mL
[25] = Antioxidant activity assessed as DPPH free radical scavenging activity by spectrophotometric assay; format: physicochemical
Method in brief: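 Sample solutions at several concentrations were added to 0.004% DPPH in methanol and incubated 60 min in the dark. Absorbance was read at 517 nm against a blank. Inhibition % = (A_blank − A_sample)/A_blank × 100, where the control contained all reagents except the test compound.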

[26] = tested on: Pseudomonas aeruginosa; experiment: Antibacterial activity against Pseudomonas aeruginosa ATCC 27953 using 100 uL of test compound after 24 hrs by agar well diffusion method; format: functional
Method in brief: (§2)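 Agar well diffusion. Nutrient agar was spread with bacterial suspension at 1×10⁸ CFU/mL, and 10 mm wells were cut. Wells were loaded with compound solution made at 200 mg per 1 mL DMSO. Plates were incubated 24 h at 37 °C and inhibition zones were measured. DMSO served as the negative control.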

[27] = tested on: Aspergillus niger; experiment: Antifungal activity against Aspergillus niger using 100 uL of test compound after 48 hrs by agar well diffusion method; format: functional
Method in brief: as §2, with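 “Sabouraud dextrose” for “Nutrient”, “yeast or fungal” for “bacterial”, “1×10⁶” for “1×10⁸”, “48” for “24”, “28” for “37”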

[28] = tested on: Escherichia coli; experiment: Antibacterial activity against Escherichia coli ATCC 25922 using 100 uL of test compound after 24 hrs by agar well diffusion method; format: functional; method in brief: as §2
[29] = tested on: Saccharomyces cerevisiae; experiment: Antifungal activity against Saccharomyces cerevisiae using 100 uL of test compound after 48 hrs by agar well diffusion method; format: functional
Method in brief: as §2, with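 “Sabouraud dextrose” for “Nutrient”, “yeast or fungal” for “bacterial”, “1×10⁶” for “1×10⁸”, “48” for “24”, “28” for “37”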

[30] = tested on: Candida albicans; experiment: Antifungal activity against Candida albicans NRRL Y-477 using 100 uL of test compound after 48 hrs by agar well diffusion method; format: functional
Method in brief: as §2, with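 “Sabouraud dextrose” for “Nutrient”, “yeast or fungal” for “bacterial”, “1×10⁶” for “1×10⁸”, “48” for “24”, “28” for “37”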

[31] = tested on: Micrococcus luteus; experiment: Antibacterial activity against Sarcina lutea using 100 uL of test compound after 24 hrs by agar well diffusion method; format: functional; method in brief: as §2
[32] = tested on: Bacillus subtilis; experiment: Antibacterial activity against Bacillus subtilis ATCC 6633 using 100 uL of test compound after 24 hrs by agar well diffusion method; format: functional; method in brief: as §2
[33] = tested on: Klebsiella pneumoniae; experiment: Antibacterial activity against Klebsiella pneumoniae ATCC 13883 using 100 uL of test compound after 24 hrs by agar well diffusion method; format: functional; method in brief: as §2
[34] = tested on: Staphylococcus aureus; experiment: Antibacterial activity against Staphylococcus aureus ATCC 29213 using 100 uL of test compound after 24 hrs by agar well diffusion method; format: functional; method in brief: as §2
[35] = tested on: Priestia megaterium; experiment: Antibacterial activity against Bacillus megaterium ATCC 9885 using 100 uL of test compound after 24 hrs by agar well diffusion method; format: functional; method in brief: as §2

Structure (SMILES) | MIC [1] | MIC ([2]; ATCC 25922, 24 h) [µg/mL] | MIC [6] | MIC ([15]; ATCC 9885, 24 h) [µg/mL] | MIC [17] | MIC [18] | MIC ([7]; NRRL Y-477, 48 h) [µg/mL] | MIC [13] | MIC [14] | IC50 [25] [µg/mL] | diameter of the inhibition zone (DIZ) [26] | diameter of the inhibition zone (DIZ) [27] [mm] | diameter of the inhibition zone (DIZ) [28] [mm] | diameter of the inhibition zone (DIZ) [29] [mm] | diameter of the inhibition zone (DIZ) [30] | diameter of the inhibition zone (DIZ) [31] [mm] | diameter of the inhibition zone (DIZ) [32] [mm] | diameter of the inhibition zone (DIZ) [33] | diameter of the inhibition zone (DIZ) [34] [mm] | diameter of the inhibition zone (DIZ) [35] [mm] | also measured
O=C(O)c1cn(C2CC2)c2cc(N3CCNCC3)c(F)cc2c1=O [CIPROFLOXACIN] | inactive | 25 (≈ 75.4 µM) | inactive | 25 (≈ 75.4 µM) | 25 µg/mL (≈ 75.4 µM) | – | – | – | – | – | – | – | – | – | – | – | – | – | – | – | diameter of the inhibition zone (DIZ) [3]: inactive; zone of inhibition at 50000 µg/mL [4]: 25 mm; zone of inhibition at 50000 µg/mL [5]: 24 mm; MIC [7]: inactive; diameter of the inhibition zone (DIZ) [8]: inactive; zone of inhibition at 50000 µg/mL ([9]; ATCC 9885, 24 h, read-out: DIZ): 24 mm; zone of inhibition at 50000 µg/mL ([10]; read-out: DIZ): 20 mm; zone of inhibition at 50000 µg/mL [11]: 22 mm; zone of inhibition at 50000 µg/mL [12]: 20 mm; MIC ([13]; ATCC 6633, 24 h): 25 µg/mL (≈ 75.4 µM); MIC ([14]; ATCC 13883, 24 h): 25 µg/mL (≈ 75.4 µM); diameter of the inhibition zone (DIZ) [16]: inactive
Clc1ccccc1C(c1ccccc1)(c1ccccc1)n1ccnc1 [CLOTRIMAZOLE] | 25 µg/mL (≈ 72.5 µM) | – | 25 µg/mL (≈ 72.5 µM) | – | inactive | inactive | 25 (≈ 72.5 µM) | inactive | inactive | – | – | – | – | – | – | – | – | – | – | – | MIC [2]: inactive; diameter of the inhibition zone (DIZ) [19]: inactive; DIZ [20]: inactive; zone of inhibition at 50000 µg/mL ([3]; read-out: DIZ): 33 mm; DIZ [21]: inactive; zone of inhibition at 50000 µg/mL ([8]; NRRL Y-477, 48 h, read-out: DIZ): 30 mm; MIC [22]: inactive; diameter of the inhibition zone (DIZ) [9]: inactive; DIZ [23]: inactive; diameter of the inhibition zone (DIZ) [10]: inactive; DIZ [24]: inactive; MIC [15]: inactive; zone of inhibition at 50000 µg/mL ([16]; read-out: DIZ): 31 mm

Further lines, with some results ahead:

MIC [1] | MIC ([2]; ATCC 25922, 24 h) [µg/mL] | MIC [6] | MIC ([15]; ATCC 9885, 24 h) [µg/mL] | MIC [17] | MIC [18] | MIC ([7]; NRRL Y-477, 48 h) [µg/mL] | MIC [13] | MIC [14] | IC50 [25] [µg/mL] | Structure (SMILES) | diameter of the inhibition zone (DIZ) [26] | diameter of the inhibition zone (DIZ) [27] [mm] | diameter of the inhibition zone (DIZ) [28] [mm] | diameter of the inhibition zone (DIZ) [29] [mm] | diameter of the inhibition zone (DIZ) [30] | diameter of the inhibition zone (DIZ) [31] [mm] | diameter of the inhibition zone (DIZ) [32] [mm] | diameter of the inhibition zone (DIZ) [33] | diameter of the inhibition zone (DIZ) [34] [mm] | diameter of the inhibition zone (DIZ) [35] [mm] | also measured
200 µg/mL (≈ 249 µM) | 200 (≈ 249 µM) | 200 µg/mL (≈ 249 µM) | 200 (≈ 249 µM) | 200 µg/mL (≈ 249 µM) | inactive | 200 (≈ 249 µM) | – | inactive | 150 (≈ 186 µM) | O=C(Cn1cc(COC(Cc2cn(CC(=O)c3ccc(Br)cc3)nn2)c2ccc(S(=O)(=O)c3ccccc3)cc2)nn1)c1ccc(Br)cc1 (stereo not given) | inactive | 20 | 17 | 20 | 21 mm | 22 | 17 | inactive | 17 | 20 | MIC ([22]; ATCC 29213, 24 h): 200 µg/mL (≈ 249 µM); MIC ([13]; ATCC 6633, 24 h): 200 µg/mL (≈ 249 µM)
25 µg/mL (≈ 41.3 µM) | 200 (≈ 331 µM) | inactive | 200 (≈ 331 µM) | 200 µg/mL (≈ 331 µM) | 200 µg/mL (≈ 331 µM) | 200 (≈ 331 µM) | inactive | inactive | 600 (≈ 992 µM) | CC(Cc1cn(Cc2ccccc2)nn1)(OCc1cn(Cc2ccccc2)nn1)c1ccc(S(=O)(=O)c2ccccc2)cc1 (stereo not given) | 19 mm | 34 | 18 | 14 | 16 mm | 17 | 14 | 15 mm | 14 | 17 | MIC [22]: inactive
25 µg/mL (≈ 35.9 µM) | 100 (≈ 144 µM) | inactive | 200 (≈ 287 µM) | 50 µg/mL (≈ 71.8 µM) | 100 µg/mL (≈ 144 µM) | – | inactive | – | 150 (≈ 215 µM) | CC(Cc1cn(CC(=O)c2ccc(F)cc2)nn1)(OCc1cn(CC(=O)c2ccc(F)cc2)nn1)c1ccc(S(=O)(=O)c2ccccc2)cc1 (stereo not given) | 27 mm | 34 | 25 | 15 | inactive | 26 | 15 | 26 mm | 27 | 17 | MIC [7]: inactive; MIC ([22]; ATCC 29213, 24 h): 100 µg/mL (≈ 144 µM); MIC ([14]; ATCC 13883, 24 h): 100 µg/mL (≈ 144 µM)

Source: ChEMBL document CHEMBL3351505, “Ultrasound-assisted synthesis of novel 1,2,3-triazoles coupled diaryl sulfone moieties by the CuAAC reaction, and biological evaluation of them as antioxidant and antimicrobial agents” (Eur J Med Chem, 2014)
